From PubChem BioAssay
KLK5 inh – human KLK5 protease inhibitors, primary screen, biochemical, 1536-well; inhibition, % at 5 µM; recombinant hK5, fluorogenic AMC substrate cleavage; 210,000 tested, 0.59% active;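 active = inhibition of 40% or more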;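 also: 0% = enzyme controls without compound and 100% = no-enzyme blanks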
Thrombin inh – human alpha-thrombin inhibitors, primary screen, counter-screen for coagulation protease inhibitor project, biochemical, 1536-well, fluorogenic AMC substrate | Prothrombin (Homo sapiens), P00734 | Boc-VPR-AMC fluorogenic substrate cleavage | inhibition, % at 5 µM | 220,000 tested, 0.26% active;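 active = inhibition at or above 40%; inactive = inhibition below 40%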;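 also: 0% = enzyme with no compound and 100% = wells without enzyme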
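signal = AMC fluorescence, 355/460 nm | material = human alpha-thrombin enzyme | control set = enzyme without compound as high, wells lacking enzyme as low | times = reaction at room temperature | read-out basis = percent inhibition scaled between no-compound controls and no-enzyme blanks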
m-calpain inh – inhibitors of pig calpain II, primary screen, biochemical, fluorogenic peptide substrate, 1536-well | AID 1236, 2008 | purified calpain II, 30 min | 220,000 tested, 0.37% active | inhibition, % at 16 µM;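 active = inhibition above about 50%, limit read from the data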
FXIIa inh – human FXIIa protease inhibitors, primary screen, biochemical, 1536-well; inhibition, % at 5 µM; purified FXIIa, Boc-QGR-AMC fluorogenic substrate, 2 h; 220,000 tested, 0.3% active; Coagulation factor XII (Homo sapiens), P00748; AID 800, 2007; in the data active = inhibition above about 40%;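 also: 0% = enzyme with no compound and 100% = blank without enzyme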
FXIa inh 1536 – human FXIa protease inhibitors, primary screen, biochemical, 1536-well; Coagulation factor XI (Homo sapiens), P03951; purified FXIa, Boc-Glu-Ala-Arg-AMC fluorogenic substrate; inhibition, % at 5 µM; 220,000 tested, 0.14% active; AID 798, 2007;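 active = inhibition of at least 40%; inactive = inhibition below 40%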;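 also: fluorescence of freed AMC excited at 355 nm; 0% = enzyme without compound and 100% = no enzyme blank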
Target sequence (P03951 19-387 limits assumed): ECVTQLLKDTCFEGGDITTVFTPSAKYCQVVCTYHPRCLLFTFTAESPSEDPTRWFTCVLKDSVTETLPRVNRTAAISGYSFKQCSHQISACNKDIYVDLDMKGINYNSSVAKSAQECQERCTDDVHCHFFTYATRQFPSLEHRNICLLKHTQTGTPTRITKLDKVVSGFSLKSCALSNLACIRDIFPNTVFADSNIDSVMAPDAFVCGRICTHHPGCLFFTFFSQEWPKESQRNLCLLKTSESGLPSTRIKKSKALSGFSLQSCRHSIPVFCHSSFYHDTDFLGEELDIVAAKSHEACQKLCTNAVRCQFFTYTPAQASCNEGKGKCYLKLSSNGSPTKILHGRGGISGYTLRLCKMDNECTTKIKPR
Target sequence (P03951 388-625 limits assumed): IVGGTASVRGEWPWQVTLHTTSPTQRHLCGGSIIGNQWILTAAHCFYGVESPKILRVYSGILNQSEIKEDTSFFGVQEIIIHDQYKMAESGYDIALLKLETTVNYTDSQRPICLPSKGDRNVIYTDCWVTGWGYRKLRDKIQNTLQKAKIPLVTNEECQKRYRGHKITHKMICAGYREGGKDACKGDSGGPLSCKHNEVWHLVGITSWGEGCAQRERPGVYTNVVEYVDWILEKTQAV
Starred values were filed as active, the others as inactive; i = inactive; nt = no result shown. Sampled rows, rich in hits. Any-hit rate of the full collection: about 1.4%.

SMILES	KLK5 inh	Thrombin inh	m-calpain inh	FXIIa inh	FXIa inh 1536
O=C(O)c1ccc(NC2=C(Cl)C(=O)c3ccccc3C2=O)cc1	80.9*	22.8	58.0*	43.3*	13.5
COc1ccc2nc(N=Nc3ccc(N(C)C)cc3)sc2c1	-4.8	1.1	-5.8	14.1	3.7
Cc1ccc(Nc2nc(C(=O)NCCCN3CCOCC3)cs2)cc1	-12.6	0.7	8.0	14.4	3.3
O=C(N/N=C/c1ccc(Cl)c([N+](=O)[O-])c1)c1cc(-c2ccccc2)nc2ccccc12	-13.3	0.2	-18.0	1.4	-6.8
O=C(c1ccc(N2CCCCC2)c([N+](=O)[O-])c1)N(c1ccccn1)c1ccccn1	2.7	42.6*	27.7	9.1	0.8
CCOc1ccc(N2C(=O)c3cccnc3C2Nc2ccc(Cl)cc2)cc1 (configuration not stated)	-0.5	-6.1	-11.1	8.0	-6.2
CCCCCCCCCC(=O)Nn1cnc2ccccc2c1=O	70.0*	1.6	30.6	52.0*	31.5
Cc1ccc(NC(=O)ON=C2CCCC2)cc1	43.6*	32.3	19.5	20.2	9.2
CCOC(=O)c1cnc2c(c(C)nn2C)c1Oc1ccc(OC)cc1	-8.2	-2.6	9.2	3.8	-10.2
CNC(=S)N1CCC(NC(=O)c2ccco2)CC1	18.1	29.2	-4.8	24.6	44.0*
COCc1cc(C)nc(N/N=C/c2ccc(-c3cc(C(=O)O)ccc3Cl)o2)c1C#N	0.2	-1.2	-16.6	7.8	1.8
O=C(NCc1ccc2c(c1)OCO2)c1cc(-c2ccccc2Cl)on1	-4.4	-4.3	29.4	-0.4	-14.1
CCOc1ccc(NC(=S)NCCCc2ccccc2)cc1	2.2	-4.4	-6.7	8.7	-1.8
CCCNC(=O)C1CC(c2ccc(C(F)(F)F)cc2)=NO1 (configuration not stated)	21.8	21.4	13.9	19.9	101.9*
C(=C\c1ccccc1)/C=N/N1CCN(Cc2ccccc2)CC1	2.2	nt	50.1*	11.6	6.7
Cc1ccc(/C=C/C(=O)Nc2cccc(S(=O)(=O)N3CCOCC3)c2)o1	71.6*	39.8	-3.4	7.0	-5.3
CCOC(=O)C1C(C(=O)Nc2cccc(C(F)(F)F)c2)C1C(=O)NC(C)C (configuration not stated)	53.2*	18.8	17.7	34.2	39.4
NNc1nc2ccc(F)cc2s1	42.9*	21.5	26.8	36.2	16.8
Cc1nc(N2CCN(c3ccccc3)CC2)nc2c1C(=O)CC(C)C2 (configuration not stated)	-0.1	-6.8	72.5*	-8.8	-5.7
COCCN(C(=O)C1CCCC1)c1c(N)n(Cc2ccccc2)c(=O)[nH]c1=O	3.1	-9.9	11.4	7.0	-1.0
Cc1occc1C(=O)N/N=C/c1ccc(Br)s1	48.6*	27.7	28.3	33.6	17.0
Cc1ccn(CC(=O)O)c(=O)c1	-1.6	-6.1	16.8	58.2*	28.1
CC(C(=O)O)n1cc(Cl)cn1 (configuration not stated)	50.9*	15.2	17.1	26.7	25.1
Cc1cc2cc(CNC(=O)NC3CCCCC3)ccc2[nH]1	-2.6	2.6	38.7	-1.0	-4.7
CC(=O)Nc1cccc(C(=O)N/N=C/c2ccc(C)o2)c1	2.2	-6.7	17.4	1.5	-3.1
SMILES	KLK5 inh	Thrombin inh	m-calpain inh	FXIIa inh	FXIa inh 1536
C=CCc1cccc(/C=N/NC(=O)CNc2cccc3ccccc23)c1O	-17.1	-8.1	7.8	-1.6	-7.3
NNC(=O)c1ccccc1-n1cccc1	-3.8	-2.5	1.3	4.3	-3.6
Cc1ccc(-c2[nH]ncc2/C=N/n2c(COc3ccccc3C)nc3ccccc3c2=O)cc1	-1.6	-0.5	61.3*	10.7	2.2
Cc1ccc2nc(NC(=O)CN(C)S(=O)(=O)c3cccc4nsnc34)sc2c1	34.3	20.4	53.3*	7.4	6.5
COc1ccccc1C(=O)NC(=S)N1CCc2ccccc21	nt	-4.3	0.0	5.5	-0.8
Cn1c(=O)c2c(ncn2CC(=O)Nc2ccccc2N2CCOCC2)n(C)c1=O	0.5	-11.7	-22.9	4.0	-6.5
Cc1nc(SCc2ccccc2)c2ccsc2n1	56.1*	20.0	21.8	57.4*	29.0
CC(=O)NNC(=S)NC(=O)c1ccccc1	8.0	42.6*	30.6	42.0*	20.8
O=C(/C=C/c1ccco1)Nc1cccc(S(=O)(=O)N2CCOCC2)c1	-5.5	-10.4	14.5	0.5	-4.6
O=C(COC(=O)c1ccc2ccccc2c1)Nc1ncc(C(F)(F)F)cc1Cl	-16.0	-4.8	-60.5	5.1	5.5
CC(=O)N/C(=C\c1ccccc1)C(=O)OCC(=O)NC(C)C12CC3CC(CC(C3)C1)C2 (configuration not stated)	-6.7	-0.5	-6.1	11.3	3.1
Cc1ccc(/C=N/NC(=O)c2cccc([N+](=O)[O-])c2)o1	40.8*	12.8	24.0	9.9	2.4
C=CCc1cccc(/C=N/NC(=O)CNc2ccccc2)c1O	-26.6	46.2*	2.2	-1.9	-10.6
O=C1CC(c2ccc(F)cc2)Cc2nc(N3CCN(c4ccccc4)CC3)ncc21 (configuration not stated)	-31.4	-17.1	-52.9	18.0	-7.3
Oc1ccc(Br)cc1C=Nc1ccc(Cl)cc1	-2.6	-4.1	93.7*	6.7	-1.3
CC(C)NC(=O)C1CCCN(S(=O)(=O)c2cccs2)C1 (configuration not stated)	-31.0	-3.4	25.9	-1.2	-6.1
Cc1cc(C(=O)Cn2ncc(Cl)c(Cl)c2=O)c(C)n1CC(F)(F)F	71.7*	24.4	-7.5	30.8	17.6
Cc1ccc(C)c(S(=O)(=O)ON2C(=O)c3ccccc3C2=O)c1	9.3	47.8*	9.6	77.1*	62.4*
CCOc1ncccc1C(=O)OCC(=O)Nc1ccc(C(C)C)cc1	-8.1	-14.0	-4.1	5.6	-3.8
CC1=C/C(=N\NC(=S)Nc2cccnc2)CC(C)(C)C1	13.2	4.0	24.1	22.5	40.4*
COc1ccc(S(=O)(=O)n2nc(OC(=O)c3ccncc3)cc2N)cc1	0.6	0.8	-13.0	6.6	1.5
Cc1ccccc1OCC(=O)Nc1sc(C(=O)Nc2cccc(C)c2C)c(C)c1C#N	45.4*	5.2	15.8	12.8	-0.9
Cc1ccc(CNC(=O)c2ccc(Cn3nc(C)c(Cl)c3C)o2)cc1	-6.9	-7.7	-29.1	2.6	-5.6
CCOC(=O)c1cnc(-n2nc(C)cc2C)nc1Nc1ccccc1OC	-16.7	0.3	-20.9	2.5	-27.2
NNc1nc2ccc(Cl)cc2s1	-10.0	-7.0	-20.1	2.3	-0.8
COc1ccccc1Nc1nc(NCc2ccco2)nc(N)c1[N+](=O)[O-]	4.5	-0.8	12.5	6.6	10.8
COc1ccc(S(=O)(=O)n2nc(OC(=O)c3cccs3)cc2N)cc1	78.0*	18.0	26.6	18.6	38.1
CC(C)C1Cc2c(C#N)c(N)n(C)c(=S)c2CO1 (configuration not stated)	53.3*	17.9	5.7	17.4	5.9
